In the M2OR odorant receptor database:

Tests used:
OR5K1 (Homo sapiens) = target: T1, OR5K1 (Homo sapiens) (UniProt Q8NHB7); conditions: stereoisomer not certain
T1 sequence (whole entry): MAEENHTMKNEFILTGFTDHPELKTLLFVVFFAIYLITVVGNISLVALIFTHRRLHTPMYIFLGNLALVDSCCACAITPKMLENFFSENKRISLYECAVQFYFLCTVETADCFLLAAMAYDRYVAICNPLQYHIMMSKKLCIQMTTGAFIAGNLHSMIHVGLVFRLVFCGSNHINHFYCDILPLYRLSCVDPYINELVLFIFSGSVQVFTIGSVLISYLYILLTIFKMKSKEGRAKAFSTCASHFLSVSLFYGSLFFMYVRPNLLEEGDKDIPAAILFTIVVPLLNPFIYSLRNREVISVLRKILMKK
Summary of the method: (§1)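 Each entry records the cell line, G-protein, co-transfected protein and tags used. Methods varied with the source, often transient luciferase assays in mammalian cell lines. A receptor–molecule pair is called responsive (active) if the original authors judged its signal statistically different from baseline and non-responsive (inactive) otherwise.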

OR5M3 (Homo sapiens) = target: T2, OR5M3 (Homo sapiens) (UniProt Q8NGP4); conditions: stereoisomer not certain
T2 sequence (whole entry): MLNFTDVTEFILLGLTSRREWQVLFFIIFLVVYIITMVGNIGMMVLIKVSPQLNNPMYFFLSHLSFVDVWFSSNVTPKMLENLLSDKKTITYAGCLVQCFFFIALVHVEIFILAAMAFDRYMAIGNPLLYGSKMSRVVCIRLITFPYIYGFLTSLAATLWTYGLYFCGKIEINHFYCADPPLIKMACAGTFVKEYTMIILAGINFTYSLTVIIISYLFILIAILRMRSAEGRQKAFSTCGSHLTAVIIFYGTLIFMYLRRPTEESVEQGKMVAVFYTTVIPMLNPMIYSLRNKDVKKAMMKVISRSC
Summary of the method: as §1

Row | Compound | odorant receptor agonist call (OR5K1 (Homo sapiens)) | odorant receptor agonist call (OR5M3 (Homo sapiens))
1 | CC(C)(S)CCOC=O | inactive | inactive
2 | COC(=O)C(C)C | inactive | inactive
3 | COC1=C(C)OC(C)C1=O (stereo not drawn) | active | inactive
4 | CCc1cccc(O)c1 | inactive | inactive
5 | Cc1occc1S | inactive | inactive
6 | CCCC(S)CCO (stereo not drawn) | inactive | inactive
7 | CCC=O | inactive | inactive
8 | COc1ccc2ccc(=O)oc2c1 | inactive | inactive
9 | CCCCCC1CCC(=O)O1 (stereo not drawn) | inactive | inactive
10 | CCCC(O)CC(=O)OCC (stereo not drawn) | inactive | inactive
11 | CCC(=O)C(C)=O | inactive | inactive
12 | Cc1c[nH]c2ccccc12 | inactive | inactive
13 | CCCCCC=O | inactive | inactive
14 | CCC=CCCC=CCO | inactive | inactive
15 | C=CC(=O)CC=CCC | inactive | inactive
16 | CCCCC(C)CCC(=O)O (stereo not drawn) | inactive | inactive
17 | CCCCCc1ccccn1 | inactive | inactive
18 | CCC(=O)C1=NCCC1 | inactive | inactive
19 | C=C1CCC2(C(C)C)CC12 (stereo not drawn) | inactive | inactive
20 | CCCCCCCC(C)=O | inactive | inactive
21 | C=Cc1ccc(O)c(OC)c1 | inactive | inactive

Row | Compound | odorant receptor agonist call (OR5K1 (Homo sapiens)) | odorant receptor agonist call (OR5M3 (Homo sapiens))
22 | Cc1occc(=O)c1O | inactive | inactive
23 | CCCCCCCC1CCC(=O)O1 (stereo not drawn) | inactive | inactive
24 | CC(C)CCCCCCCCCCC=O | inactive | inactive
25 | CCCSSCCC | inactive | inactive
26 | CC(=O)OCCc1ccccc1 | inactive | inactive
27 | C=CC(=O)CCCCC | inactive | inactive
28 | C=C(C)C1CC=C(C)CC1 (stereo not drawn) | inactive | inactive
29 | C=C(C)c1ccc(C)cc1 | inactive | inactive
30 | CCC=CCCOC(C)=O | inactive | inactive
31 | CCOC(=O)C=Cc1ccccc1 | inactive | inactive
32 | SCc1cccs1 | inactive | inactive
33 | Cc1cccc(O)c1 | inactive | inactive
34 | CSCSC | inactive | inactive
35 | O=C(O)CCc1ccccc1 | inactive | inactive
36 | OCC=Cc1ccccc1 | inactive | inactive
37 | CCC(S)C(C)=O (stereo not drawn) | inactive | inactive
38 | CCCCC(=O)OCC | inactive | inactive
39 | C=CC(=O)CC | inactive | inactive
40 | CCOC(C)OCC | inactive | inactive
41 | CC(=O)OCC=Cc1ccccc1 | inactive | inactive
42 | CSC | inactive | inactive

Row | Compound | odorant receptor agonist call (OR5K1 (Homo sapiens)) | odorant receptor agonist call (OR5M3 (Homo sapiens))
43 | CCCCCCCC(=O)OCC | inactive | inactive
44 | CC(C)CCO | inactive | inactive
45 | COc1ccc(C)cc1O | inactive | inactive
46 | CCCCCC(=O)OCC | inactive | inactive
47 | CCCCCCCCCO | – | inactive
48 | CCCCCCCCC1CCC(=O)O1 (stereo not drawn) | inactive | inactive
49 | CC1=CCC(C(C)C)C=C1 (stereo not drawn) | inactive | inactive
50 | CCCCCC=CC=O | inactive | inactive
51 | CCCCCCCC1CCCC(=O)O1 (stereo not drawn) | inactive | inactive
52 | CCCCC1OC(=O)CC1C (stereo not drawn) | inactive | inactive
53 | CC1=CCOC1=O | – | inactive
54 | COC(=O)C=Cc1ccccc1 | – | inactive
55 | C=CC(O)CCCCC (stereo not drawn) | inactive | inactive
56 | CCC(=O)C(C)S (stereo not drawn) | inactive | inactive
57 | CC1=CCC(C(C)(C)S)CC1 (stereo not drawn) | inactive | inactive
58 | CC1(C)OC=CC1=O | – | inactive
59 | C=Cc1ccc(O)cc1 | inactive | inactive
60 | CCc1ccc(O)cc1 | inactive | inactive
61 | CC(=O)C1=NCCS1 | inactive | inactive
